HCV core dimer = HCV core protein dimerization inhibition; TR-FRET GST/Flag-core106 dimerization, 1536-well; inhibition, % at 5 µM; AID 1899; 0.33% of 300,000 active;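 active = inhibition above the mean of all tested compounds plus 3 SD, set per screening campaign, cut at about 45% in these data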
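Material: GST/Flag-tagged HCV core106 proteins. Incubation: 4 h, 22.5 °C incubation. Read-out basis: inhibition (%) from 671 over 617 nm ratio. Measured by: TR-FRET, excitation 340 nm, emission 617 and 671 nm.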
GPR7 antag = antagonists of human GPR7 (neuropeptides B/W receptor 1). P48145. GPR7-expressing cells, fluorescence antagonist assay. inhibition, % at 4.4 µM. 1.1% of 290,000 active. AID 1861; in the data active = inhibition above about 16%, passing the limit was not always enough;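 also: cells stimulated with the agonist NPW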
DNA FID counter = fluorescent intercalator displacement, NS3 helicase counter-screen; DNA fluorescent intercalator displacement, fluorescence; inhibition, % at 7.9 µM; 0.17% of 290,000 active; in the data active = inhibition above about 37%;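 also: higher means more ethidium bromide displaced from hairpin DNA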
DAGLB inh = blocks human DAGLB lipase activity. Q8NCG7. inhibition, % at 5.17 µM. HEK293T DAGLB membrane lysate, EnzChek fluorogenic substrate. 0.059% of 340,000 active. AID 504411; in the data active = inhibition above about 34%
NS3 helicase inh = inhibitors of Hepatitis C virus NS3 helicase | inhibition, % at 10.9 µM | 0.56% of 290,000 active | NS3 helicase DNA unwinding, Cy5 molecular beacon fluorescence;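 active = inhibition above the mean of all tested compounds plus 3 SD, set per campaign, cut at about 35% in these data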
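System: NS3 helicase fragment of HCV / Schedule: 1 h at 25 °C / Control set: DMSO alone as 0% and 110 µM thioflavine S as 100% / Reagent: Cy5/quencher beacon DNA duplex and ATP to start / Technique: Cy5 fluorescence / Replication: singlicate / Evaluation: % inhibition of end-to-start signal ratio versus controls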
GRK2 inh = human GRK2 inhibition via aptamer displacement | inhibition of aptamer binding, % at 10 µM | bead flow cytometry, FAM-aptamer displacement from GRK2 | 0.59% of 330,000 active;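 active = inhibition of aptamer binding above 40%, roughly 3 SD of noise, on plates passing a quality check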;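 also: median bead fluorescence of bound FAM aptamer so fluorescent compounds give negative values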
Target sequence (P25098 whole entry, looked up): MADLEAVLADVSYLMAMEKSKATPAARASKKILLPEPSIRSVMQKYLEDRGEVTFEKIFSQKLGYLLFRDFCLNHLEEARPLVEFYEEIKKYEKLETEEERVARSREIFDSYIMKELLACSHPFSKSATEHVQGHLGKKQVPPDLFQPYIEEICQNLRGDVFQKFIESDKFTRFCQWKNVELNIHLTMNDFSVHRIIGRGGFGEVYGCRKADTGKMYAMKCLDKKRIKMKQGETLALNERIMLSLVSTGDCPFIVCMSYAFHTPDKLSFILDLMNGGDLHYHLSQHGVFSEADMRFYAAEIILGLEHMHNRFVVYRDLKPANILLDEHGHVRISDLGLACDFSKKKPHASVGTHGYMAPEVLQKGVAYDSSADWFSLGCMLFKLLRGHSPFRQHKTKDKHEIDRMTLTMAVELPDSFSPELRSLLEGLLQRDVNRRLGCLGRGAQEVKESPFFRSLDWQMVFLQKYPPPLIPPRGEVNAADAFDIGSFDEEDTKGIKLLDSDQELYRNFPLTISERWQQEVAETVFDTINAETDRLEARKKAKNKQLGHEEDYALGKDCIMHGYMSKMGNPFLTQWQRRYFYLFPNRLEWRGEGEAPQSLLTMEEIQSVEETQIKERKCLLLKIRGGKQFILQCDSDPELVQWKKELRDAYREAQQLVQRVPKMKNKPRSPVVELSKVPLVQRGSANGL
GRK2 CP1 = human GRK2 inhibition confirmation, cherry pick 1; shares compounds with GRK2 inh; bead-bound GRK2, FAM-aptamer displacement, flow cytometry; aptamer displacement, % at 10 µM; 4% of 2,000 active;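 active = aptamer displacement above 40%, near three times the noise of non-fluorescent compounds, on plates passing quality checks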;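 also: negative values mostly reflect intrinsic compound fluorescence rather than true enhancement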
FAM quench CP1 = aptamer fluorescence quenching in GRK2 counter-screen. shares compounds with GRK2 inh. Carboxyfluorescein RNA aptamer on beads, flow cytometry quenching; stronger effect = lower value. fluorescence response (% of DMSO), % at 10 µM. 2,000 tested, under 10 active. AID 504580;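 active = compounds that quench the bead-bound fluorescent RNA probe, cutting fluorescence to under half of the solvent control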;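 also: counterscreen run without GRK2 so only probe quenching by compound is measured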
GRK2 CP2 = confirmation of human GRK2 inhibitors binding RNA aptamer site | AID 504782 | inhibition of aptamer binding, % at 10 µM | shares compounds with GRK2 inh | bead-bound GRK2, FAM-aptamer displacement, flow cytometry | 360 tested, under 10 active;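 active = inhibition of aptamer binding above 40%, about triple the noise seen with nonglowing compounds, on plates passing quality control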;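 also: negative values mostly come from compounds that fluoresce themselves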
FAM quench SP = quenches fluorescent RNA aptamer, GRK2 hit artifact; shares compounds with GRK2 inh; carboxyfluorescein RNA aptamer beads, flow cytometry quenching; stronger effect = lower value; fluorescence response vs DMSO, % at 10 µM; 360 tested, under 10 active; AID 588494;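 active = response vs DMSO under 50%, meaning signal dropped by over half, treated as fluorescence quencher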;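 also: labelled aptamer on streptavidin beads without GRK2 as a quench counter-screen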
DAGLB inh conf = DAGLB (human) inhibition, confirmation screen. shares compounds with DAGLB inh. AID 504445. 73% of 190 active. HEK293T DAGLB membrane lysate, EnzChek fluorogenic substrate. inhibition, % at 5.17 µM;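 active = mean inhibition over triplicate wells above a set limit taken from the primary lipase screen, cut at about 34% in these data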
Each line names hits and unclear results; the compound was inactive in the other large screens (follow-up assays come after a bar, where shown). Rows were chosen to be rich in hits. Some 2.2% of all compounds tested hit in one or more screens of this group.

CCCCc1n[nH]c2c1/C(=N/O)CC(c1ccccc1)C2 (centres undefined)	none
CCSC1=NC(=O)/C(=C2/C=Cc3ccccc3N2CC)S1	DAGLB inh 37 | DAGLB inh conf 41
CN1CCN(CC(=O)Nc2nc(-c3ccccc3)cs2)CC1	none
O=Nc1c(-c2c(O)[nH]c3cc(Br)ccc23)[nH]c2ccccc12	DAGLB inh 47 | DAGLB inh conf 59
CCC(=O)N1c2ccc(S(=O)(=O)CCC(=O)NCc3cccs3)cc2CC1C (centres undefined)	none | GRK2 CP2 inactive | FAM quench SP inactive
CC[n+]1c(C)sc2c3ccsc3ccc21	none
C/C(CC(=O)Nc1ccc(N(C)C)cc1)=N\NC(=O)c1ccc(C(C)(C)C)cc1	none
COC(=O)C1=C(C)N=c2s/c(=C/c3cccs3)c(=O)n2C1c1cccs1 (centres undefined)	GRK2 inh 56 | GRK2 CP1 inactive | FAM quench CP1 inactive
COc1ccc(Cc2nnc(SC)[nH]c2=O)cc1OC	GRK2 inh 51.0 | GRK2 CP1 inactive | FAM quench CP1 inactive
O=C(CSc1nnc(-c2cccc(S(=O)(=O)N3CCCC3)c2)n1-c1ccccc1)Nc1cccc(C(=O)O)c1	none
Cc1ccc(CC(=O)Nc2cc(C)on2)cc1	none
O=C1C2CC=CCC2C(=O)N1CNc1ccccc1 (centres undefined)	none
O=[N+]([O-])c1cc(/C=N/Nc2nc3ccccc3[nH]2)c(O)cc1O	GRK2 inh 45 (no result: DAGLB inh) | GRK2 CP1 inactive | FAM quench CP1 inactive
COC(=O)C1=CO[C@@H](OC2OC(CO)C(O)C(O)C2O)[C@@H]2[C@@H](C)[C@@H](O)C[C@H]12 (some centres undefined)	none (no result: GPR7 antag, DNA FID counter, NS3 helicase inh)
Cc1ccc2cc(C3C(C#N)=C(N)Oc4c3ccc3cccnc43)c(=O)[nH]c2c1 (centres undefined)	DAGLB inh 36, GRK2 inh 97 | GRK2 CP1 inactive | FAM quench CP1 inactive | DAGLB inh conf inactive
CCCn1c(/C=C/c2ccccc2)nc2ccccc21	none
CCN1C(=O)CC(NCc2ccc3c(c2)OCO3)C1=O (centres undefined)	none
O=C(N/N=C\c1cc([N+](=O)[O-])ccc1N1CCOCC1)c1ccccn1	GRK2 inh 89 | GRK2 CP1 inactive | FAM quench CP1 inactive
O=C(O)c1ccc(-n2cccc2/C=C2/NC(=O)N(c3ccccc3)C2=O)cc1	GRK2 inh 73.0 | GRK2 CP1 inactive | FAM quench CP1 inactive
Cn1c(C(=O)N2CCN(c3ccc(F)cc3)CC2)cc2ccccc21	none
CC1(c2ccc3ccccc3c2)NC(=O)N(CC(=O)NCC(C)(C)N2CCOCC2)C1=O (centres undefined)	none (no result: GPR7 antag, DNA FID counter, NS3 helicase inh)
CCN(CC)C(=O)C1=C(C)N(Cc2ccc(OC)cc2)C(=O)C(CC(=O)NCCc2ccccn2)C1 (centres undefined)	none (no result: HCV core dimer, GPR7 antag, DNA FID counter, NS3 helicase inh, GRK2 inh)
O=C(NCc1cccnc1)c1ccc(CS(=O)(=O)Cc2ccc(Cl)cc2)o1	none
COc1ccc(N2CCN(C(=O)CCCOc3cc(=O)n(C)c4ccccc34)CC2)cc1	GRK2 inh 56 | GRK2 CP1 inactive | FAM quench CP1 inactive
NC(=O)c1ccsc1NC(=O)CS(=O)(=O)c1ccccc1	none (no result: GPR7 antag, DNA FID counter, NS3 helicase inh) | GRK2 CP2 inactive | FAM quench SP inactive
CC1=NN(c2ccccc2)C(=O)/C1=C\C=C1/N(C)c2ccccc2C1(C)C	DAGLB inh 40 | DAGLB inh conf 61
CCOc1ccccc1N1CCN(C2=C(NS(=O)(=O)c3cccs3)C(=O)c3ccccc3C2=O)CC1	DAGLB inh 44 | DAGLB inh conf 39
Cc1noc(C)c1NC(=O)N(C)C[C@@H]1OCc2cnnn2CCCC(=O)N([C@H](C)CO)C[C@@H]1C	none (no result: HCV core dimer, GPR7 antag, DNA FID counter, NS3 helicase inh, GRK2 inh)
COc1cc(NC(C(=O)Nc2cccc(C(C)=O)c2)c2ccccc2)cc(OC)c1OC (centres undefined)	GRK2 inh 76 | GRK2 CP2 inactive | FAM quench SP inactive
O=C1C(=C(c2ccccc2)c2ccccc2)Nc2ccccc21	DAGLB inh 40 | DAGLB inh conf 38
Cc1ccc2nc(/C(C#N)=C\c3ccc([N+](=O)[O-])o3)[nH]c2c1	none | GRK2 CP1 inactive | FAM quench CP1 inactive
OCCN1CCN(CC(O)COc2ccc(Cl)cc2)CC1 (centres undefined)	none
c1ccc(-[n+]2nc(Nc3cccc4ccccc34)sc2-c2c3ccccc3cc3ccccc23)cc1	HCV core dimer 60, DAGLB inh 43 (no result: GPR7 antag, DNA FID counter, NS3 helicase inh) | DAGLB inh conf 41
O=C(NCc1cc(C(F)(F)F)cc(C(F)(F)F)c1)C1CC(c2ccccc2C(F)(F)F)=NO1 (centres undefined)	none (no result: GPR7 antag, DNA FID counter, DAGLB inh, NS3 helicase inh, GRK2 inh)
CC1(C)NC(=O)N(CC(=O)Nc2ccc(-n3cnnn3)cc2)C1=O	none (no result: HCV core dimer, GPR7 antag, DNA FID counter, NS3 helicase inh) | GRK2 CP1 inactive | FAM quench CP1 inactive
Cc1nnc(SCC(=O)Nc2ccc(S(N)(=O)=O)cc2)n(N)c1=O	none (no result: HCV core dimer, GPR7 antag, DNA FID counter, NS3 helicase inh) | GRK2 CP1 inactive | FAM quench CP1 inactive
FC(F)(F)c1cc(C(F)(F)F)c2ccc(N3CCN(c4ccc(Cl)cc4)CC3)nc2n1	none
COCCN(C(=O)COC(=O)/C=C/c1cccc(C(F)(F)F)c1)c1c(N)n(CC(C)C)c(=O)[nH]c1=O	none (no result: HCV core dimer, GPR7 antag, DNA FID counter, NS3 helicase inh)
Nc1ncccc1OCc1ccc(Br)cc1	none
Cn1cc(C(=O)OCC2CCN(CCNS(C)(=O)=O)CC2)c2ccccc21	none (no result: GPR7 antag, DNA FID counter, NS3 helicase inh) | GRK2 CP1 inactive | FAM quench CP1 inactive
CCCCN1C(=O)C(CC(=O)NC2CCCC2)CC(C(=O)N2CCOCC2)=C1C (centres undefined)	none (no result: HCV core dimer, GPR7 antag, DNA FID counter, NS3 helicase inh, GRK2 inh)
COc1ccccc1N1CCN(C(=O)c2ccc(Cn3c(=O)[nH]c4ccsc4c3=O)cc2)CC1	none
N#C/C(=N\Nc1ccc([N+](=O)[O-])cc1)C(N)=S	DAGLB inh 38 | DAGLB inh conf inactive
Cc1ccc2c(c1)/C(=C/c1ccco1)C(=O)N2	GRK2 inh 94.0 | GRK2 CP1 inactive | FAM quench CP1 inactive
Cc1cc(NC(=O)Nc2cccc(C(F)(F)F)c2)n(C)n1	GRK2 inh 74 | GRK2 CP1 inactive | FAM quench CP1 inactive
COC(=O)c1ccccc1N1C(=O)[C@@H]2C(c3ccc(F)cc3)=NO[C@@H]2C1=O	none | GRK2 CP2 inactive | FAM quench SP inactive
CC(CCC(C)C(C)(C)C)[C@@H]1CC[C@H]2C3C[C@H](OS(O)(=S)=S)[C@H]4C[C@H](OS(O)(=S)=S)[C@@H](OS(O)(=S)=S)C[C@]4(C)[C@H]3CC[C@]12C (some centres undefined) (tested in a mixture with another compound)	DAGLB inh 35 (no result: HCV core dimer, GPR7 antag, DNA FID counter, NS3 helicase inh) | DAGLB inh conf 34

Compound activity: PubChem, several laboratories
